Results on six compounds are retold here after ChEMBL document CHEMBL1146242, “Synthesis and antibacterial activity of novel oxazolidinones with methylene oxygen- and methylene sulfur-linked substituents at C5-position” (2007).

What all share (format): functional
The subject of one assay is Enterococcus faecalis. Kind of assay: Antimicrobial activity against Enterococcus faecalis ATCC 29212 by agar dilution method. The procedure, abridged:
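Compounds were stocked at 1 mg/mL in DMSO. Direct colony suspensions in saline were set to 0.5 McFarland, diluted 10-fold and applied with a replicator. Plates were incubated in ambient air at 35 °C for 18–24 h.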

Assay [1] relates to Staphylococcus aureus. Kind of assay: Antimicrobial activity against methicillin-resistant Staphylococcus aureus 562 by agar dilution method. The procedure, abridged: (§1)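 NCCLS agar dilution MIC in Mueller Hinton agar. Compounds were made up as 1 mg/mL DMSO stocks and serially diluted 2-fold into molten agar, final range 16 to 0.015. Direct colony suspensions in saline were set to 0.5 McFarland, diluted 10-fold, and spotted with a replicator. Plates were incubated in ambient air at 35 °C for 18–24 h.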

Another assay has as its system Haemophilus influenzae. Kind of assay: Antimicrobial activity against Haemophilus influenzae ATCC 49247 by agar dilution method. The procedure, abridged:
(§2)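 NCCLS agar dilution with serial 2-fold drug dilutions in Mueller Hinton agar, 16–0.015 µg/mL final. Drug stocks were 1 mg/mL in DMSO. The inoculum was a 0.5 McFarland saline colony suspension diluted 10-fold and replicator-spotted. As fastidious organisms, plates were incubated in 5% CO₂ at 35 °C for 18–24 h.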

A further assay relates to Enterococcus faecium. The experiment in a line: Antimicrobial activity against vancomycin-resistant Enterococcus faecium 6A by agar dilution method. The procedure, abridged:
as §1

The subject of assay [2] is Staphylococcus aureus. Kind of assay: Antimicrobial activity against methicillin-resistant Staphylococcus aureus 33 by agar dilution method. The procedure, abridged:
as §1

A further assay deals with Streptococcus pneumoniae. The experiment in a line: Antimicrobial activity against Streptococcus pneumoniae ATCC 6303 by agar dilution method. The procedure, abridged:
as §2

Assay [3] deals with Staphylococcus aureus. Kind of assay: Antimicrobial activity against Staphylococcus aureus ATCC 25923 by agar dilution method. The procedure, abridged:
as §1

Assay [4] concerns Staphylococcus aureus. The experiment in a line: Antimicrobial activity against Staphylococcus aureus 15187 by agar dilution method. The procedure, abridged: as §1
The test system of the next assay is Moraxella catarrhalis. The experiment in a line: Antimicrobial activity against Moraxella catarrhalis M2 by agar dilution method. The procedure, abridged:
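MIC was read by NCCLS agar dilution using doubling dilutions in Mueller Hinton agar, 16–0.015 µg/mL final, from 1 mg/mL DMSO stocks. Colonies were suspended in saline to 0.5 McFarland, diluted 10-fold and transferred with a replicator. Plates were incubated at 35 °C for 18–24 h.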

The test system of a further assay is Streptococcus pyogenes. Kind of assay: Antimicrobial activity against Streptococcus pyogenes ATCC 19615 by agar dilution method.

Converted amounts (≈) assume the structure as drawn. Bounds are passed on as bounds.

Consider `CC(=O)NC[C@H]1CN(c2ccc(N3CCN(c4ccc([N+](=O)[O-])s4)CC3)c(F)c2)C(=O)O1`, for which the MIC in the assay with Enterococcus faecalis was determined as 0.25 µg/mL (≈ 0.539 µM); in the assay with Staphylococcus aureus [1], 0.25 µg/mL (≈ 0.539 µM); in the assay with Haemophilus influenzae it was 8 µg/mL (≈ 17.3 µM); against Enterococcus faecium, 0.25 µg/mL (≈ 0.539 µM); in the assay with Staphylococcus aureus [2] it was 0.25 µg/mL (≈ 0.539 µM); against Streptococcus pneumoniae it was 0.125 µg/mL (≈ 0.27 µM). In addition, the MIC came to 0.25 µg/mL (≈ 0.539 µM) with Staphylococcus aureus [3], 0.25 µg/mL (≈ 0.539 µM) in the assay on Staphylococcus aureus [4], 0.25 µg/mL (≈ 0.539 µM) with Moraxella catarrhalis and 0.125 µg/mL (≈ 0.27 µM) against Streptococcus pyogenes.
As to `CN[C@H](CC(C)C)C(=O)N[C@H]1C(=O)N[C@@H](CC(N)=O)C(=O)N[C@H]2C(=O)N[C@H]3C(=O)N[C@H](C(=O)N[C@H](C(=O)O)c4cc(O)cc(O)c4-c4cc3ccc4O)[C@H](O)c3ccc(c(Cl)c3)Oc3cc2cc(c3O[C@@H]2O[C@H](CO)[C@@H](O)[C@H](O)[C@H]2O[C@H]2C[C@](C)(N)[C@H](O)[C@H](C)O2)Oc2ccc(cc2Cl)[C@H]1O` [VANCOMYCIN], the MIC in the assay on Haemophilus influenzae is greater than 64 µg/mL; in the assay with Enterococcus faecium, greater than 16 µg/mL; in the assay on Streptococcus pneumoniae, 0.5 µg/mL (≈ 0.345 µM); in the assay with Moraxella catarrhalis it was greater than 16 µg/mL.
`CC(=O)NC[C@H]1CN(c2ccc(N3CCOCC3)c(F)c2)C(=O)O1` [LINEZOLID]: the MIC was 4 µg/mL (≈ 11.9 µM) in the assay on Haemophilus influenzae, 2 µg/mL (≈ 5.93 µM) with Enterococcus faecium, greater than 4 µg/mL with Moraxella catarrhalis and 2 µg/mL (≈ 5.93 µM) against Streptococcus pyogenes.
Turning to `O=C1O[C@@H](CO)CN1c1ccc(N2CCN(c3ccc([N+](=O)[O-])s3)CC2)c(F)c1`, the MIC with Enterococcus faecalis was 0.5 µg/mL (≈ 1.18 µM); in the assay with Staphylococcus aureus [1], 0.5 µg/mL (≈ 1.18 µM); with Haemophilus influenzae, 8 µg/mL (≈ 18.9 µM); in the assay with Enterococcus faecium it was 0.5 µg/mL (≈ 1.18 µM); against Staphylococcus aureus [2], 0.5 µg/mL (≈ 1.18 µM); in the assay on Streptococcus pneumoniae, 1 µg/mL (≈ 2.37 µM). Also, the MIC with Staphylococcus aureus [3] is 0.5 µg/mL (≈ 1.18 µM); against Staphylococcus aureus [4] it was 0.5 µg/mL (≈ 1.18 µM); in the assay on Moraxella catarrhalis it was 2 µg/mL (≈ 4.73 µM); in the assay with Streptococcus pyogenes, 0.5 µg/mL (≈ 1.18 µM).
On to `CC(=O)OC[C@H]1CN(c2ccc(N3CCN(c4ccc([N+](=O)[O-])s4)CC3)c(F)c2)C(=O)O1`, for which the MIC against Enterococcus faecalis is 0.5 µg/mL (≈ 1.08 µM); against Staphylococcus aureus [1], 0.5 µg/mL (≈ 1.08 µM); in the assay on Haemophilus influenzae, greater than 16 µg/mL; against Enterococcus faecium, 1 µg/mL (≈ 2.15 µM); against Staphylococcus aureus [2], 0.5 µg/mL (≈ 1.08 µM); against Streptococcus pneumoniae it was 1 µg/mL (≈ 2.15 µM). Further, the MIC against Staphylococcus aureus [3] is 0.5 µg/mL (≈ 1.08 µM); in the assay with Staphylococcus aureus [4], 0.5 µg/mL (≈ 1.08 µM); in the assay with Moraxella catarrhalis, greater than 16 µg/mL; against Streptococcus pyogenes, 0.25 µg/mL (≈ 0.538 µM).
Consider `Cc1ccccc1S(=O)(=O)NC(=O)OC[C@H]1CN(c2ccc(N3CCN(c4ccc([N+](=O)[O-])s4)CC3)c(F)c2)C(=O)O1`, for which the MIC with Enterococcus faecalis is 8 µg/mL (≈ 12.9 µM); with Staphylococcus aureus [1], 16 µg/mL (≈ 25.8 µM); in the assay on Haemophilus influenzae, greater than 16 µg/mL; against Enterococcus faecium, 1 µg/mL (≈ 1.61 µM); with Staphylococcus aureus [2], 16 µg/mL (≈ 25.8 µM); against Streptococcus pneumoniae it was 1 µg/mL (≈ 1.61 µM). Moreover, the MIC is 16 µg/mL (≈ 25.8 µM) with Staphylococcus aureus [3], 16 µg/mL (≈ 25.8 µM) with Staphylococcus aureus [4], greater than 8 µg/mL against Moraxella catarrhalis and 0.5 µg/mL (≈ 0.807 µM) in the assay with Streptococcus pyogenes.
